Experimental data taken from the RNAGym collection of RNA variant scans (doi:10.1002/anie.201605470).

B1: Osa-1-4 twister ribozyme (parent)
chain: CCGCCUAACACUGCCAAUGCCGGUCCCAAGCCCGGAUAAAAGUGGAGGGGGCGG

Variants of: B1
Assay: self-cleavage, relative activity (ratio to wild type); higher = more cleavage; co-transcriptional
How it was run: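 The 48 positions downstream of the cleavage site in a 54-nucleotide Oryza sativa twister ribozyme template were synthesised at 97 % wild-type base and 1 % of each other base. The template was transcribed in vitro at 37 °C for 2 h, with self-cleavage allowed during transcription. Reads with or without upstream sequence after deep sequencing marked cleavage status, and relative activity is fraction cleaved normalised to wild type.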

In order of rising self-cleavage:
1. CCGCCUAACACUACCAAUGCCGGUCCCAAGCCCGGAUAAAAGUGCAGGGGGCGG [G13A G45C]  0.02
2. CCGCCUAACACUACCAAUGCCGGUCCCAAGCCCGGAUAAAAGUGUAGGGGGCGG [G13A G45U]  0.02
3. CCGCCUAACACUACCAAUGCCGUUCCCAAGCCCGGAUAAAAGUGGAGGGGGCGG [G13A G23U]  0.02
4. CCGCCUAACACUACCAAUGCCGCUCCCAAGCCCGGAUAAAAGUGGAGGGGGCGG [G13A G23C]  0.02
5. CCGCCUAACACUACCAAUGCCGGUCCCAAGCCCGGAUAAAAGUGAAGGGGGCGG [G13A G45A]  0.03
6. CCGCCUAACACUACCAAUGCCGGUCCCAAGCCCGGAUAAAAGUGGACGGGGCGG [G13A G47C]  0.03
7. CCGCCUAACACUACCAAUGCCGGUCCCAAGCCCGGAUAAAAGUGGAUGGGGCGG [G13A G47U]  0.03
8. CCGCCUAACACCGCCAAUGCCGGGCCCAAGCCCGGAUAAAAGUGGAGGGGGCGG [U12C U24G]  0.03
9. CCGCCUAACACUACCAAUGCCCGUCCCAAGCCCGGAUAAAAGUGGAGGGGGCGG [G13A G22C]  0.03
10. CCGCCUAACACUACCAAUCCCGGUCCCAAGCCCGGAUAAAAGUGGAGGGGGCGG [G13A G19C]  0.03
11. CCGCCUAACACUACCAAUGCCGGUCCCAAGCCCGGAUAAAAGUGGAGGGGGCCG [G13A G53C]  0.03
12. CCGCCUAACACCACCAAUGCCGGUCCCAAGCCCGGAUAAAAGUGGAGGGGGCGG [G13A U12C]  0.04
13. CCGCCUAACACUACCAAUGCCGAUCCCAAGCCCGGAUAAAAGUGGAGGGGGCGG [G13A G23A]  0.04
14. CCGCCUAACACUACCAAUGCCGGUCCCAAGCCCGGAUAAAAGUGGAAGGGGCGG [G13A G47A]  0.04
15. CCGCCUAACACGGCCAAUGCCGGCCCCAAGCCCGGAUAAAAGUGGAGGGGGCGG [U12G U24C]  0.04
16. CCGCCUAACACGGCCAAUGCCGGGCCCAAGCCCGGAUAAAAGUGGAGGGGGCGG [U12G U24G]  0.04
17. CCGCCUAACACUACCAAUGCCUGUCCCAAGCCCGGAUAAAAGUGGAGGGGGCGG [G13A G22U]  0.04
18. CCGCCUAACACUACCAAUUCCGGUCCCAAGCCCGGAUAAAAGUGGAGGGGGCGG [G13A G19U]  0.04
19. CCGCCUAACACUACCAAUGCCGGUCCCAAGCCCUGAUAAAAGUGGAGGGGGCGG [G13A G34U]  0.05
20. CCGCCUAACACUACCAAUGCCGGUCCCAAGCCCCGAUAAAAGUGGAGGGGGCGG [G13A G34C]  0.05
21. CCGCCUAACACUACCAAUGCCGGACCCAAGCCCGGAUAAAAGUGGAGGGGGCGG [G13A U24A]  0.05
22. CCGCCUAACACCGCCAAUGCCGGACCCAAGCCCGGAUAAAAGUGGAGGGGGCGG [U12C U24A]  0.05
23. CCGCCUAACACGGCCAAUGCCGGACCCAAGCCCGGAUAAAAGUGGAGGGGGCGG [U12G U24A]  0.05
24. CCGCCUAACACUACCAAUGCCGGUCCCAAGCCCGGAUAAAAGUGGAGGGGGCUG [G13A G53U]  0.05
25. CCGCCUAACACCGCCAAUGCCGGCCCCAAGCCCGGAUAAAAGUGGAGGGGGCGG [U12C U24C]  0.06
26. CCGCCUAACACUACCAAUGCCGGUCCCAAGCCCGGAUAAAAGUGGAGGGGGCAG [G13A G53A]  0.06
27. CCGCCUAACACAACCAAUGCCGGUCCCAAGCCCGGAUAAAAGUGGAGGGGGCGG [G13A U12A]  0.07
28. CCGCCUAACACUACCAAUGCCAGUCCCAAGCCCGGAUAAAAGUGGAGGGGGCGG [G13A G22A]  0.07
29. CCGCCUAACACUACCAAUGCCGGUCCCAAGCCCGGAUAAAAGUGGAGGGUGCGG [G13A G50U]  0.08
30. CCGCCUAACACCGCCAAUGCCGGUCCCAAGCCCGGAUAAAAGCGGAGGGGGCGG [U12C U43C]  0.08
31. CCGCCUAACACUACCAAUACCGGUCCCAAGCCCGGAUAAAAGUGGAGGGGGCGG [G13A G19A]  0.08
32. CCGCCUAACACUACCAAUGCCGGUCCCAAGCCCAGAUAAAAGUGGAGGGGGCGG [G13A G34A]  0.09
33. CCGCCUAACACGACCAAUGCCGGUCCCAAGCCCGGAUAAAAGUGGAGGGGGCGG [G13A U12G]  0.09
34. CCGCCUAACACCGCCAAUGCCGGUCCCAAGCCCGGAUAAAAGGGGAGGGGGCGG [U12C U43G]  0.09
35. CCGCCUAACACCGCCAAUGCCGGUCCCAAGCCCGGAUAAAAGAGGAGGGGGCGG [U12C U43A]  0.11
36. CCGCCUAACAUUGCCAAUGCCGGUCCCAAGCCCGGAUAAAAGGGGAGGGGGCGG [C11U U43G]  0.2
37. CCGCCUAACAUUGCCAAUGCCGGUCCCAAGCCCGGAUAAAAGCGGAGGGGGCGG [C11U U43C]  0.26
38. CCGCCUAACACGGCCAACGCCGGUCCCAAGCCCGGAUAAAAGUGGAGGGGGCGG [U12G U18C]  0.28
39. CCGCCUAACACCGCCAACGCCGGUCCCAAGCCCGGAUAAAAGUGGAGGGGGCGG [U12C U18C]  0.38
40. CCGCCUAACACGGCCAAAGCCGGUCCCAAGCCCGGAUAAAAGUGGAGGGGGCGG [U12G U18A]  0.39
41. CCGCCUAACACCGCCAAUGCCGGUCCCAAGCCCGGACAAAAGUGGAGGGGGCGG [U12C U37C]  0.44
42. CCGCCUAACACCGCCAAAGCCGGUCCCAAGCCCGGAUAAAAGUGGAGGGGGCGG [U12C U18A]  0.46
43. CCGCCUAACACCGCCAAUGCCGGUCCCAAGCCCGGAAAAAAGUGGAGGGGGCGG [U12C U37A]  0.51
44. CCGCCUAACACGGCCAAUGCCGGUCCCAAGCCCGGAUAAAAGUGGAGGGGGCGG [U12G]  0.55
45. CCGCCUAACACGGCCAAGGCCGGUCCCAAGCCCGGAUAAAAGUGGAGGGGGCGG [U12G U18G]  0.59
46. CCGCCUAACACCGCCAAGGCCGGUCCCAAGCCCGGAUAAAAGUGGAGGGGGCGG [U12C U18G]  0.61
47. CCGCCUAACACCGCCAAUGCCGGUCCCAAGCCCGGAGAAAAGUGGAGGGGGCGG [U12C U37G]  0.66
48. CCGCCUAACACCGCCAAUGCCGGUCCCAAGCCCGGAUAAAAGUGGAGGGGGCGG [U12C]  0.66
49. CCGCCUAACACAGCCAAUGCCGGUCCCAAGCCCGGAUAAAAGUGGAGGGGGCGG [U12A]  0.99
